Test results published in ChEMBL document CHEMBL3627671, “Novel derivatives of nitro-substituted salicylic acids: Synthesis, antimicrobial activity and cytotoxicity” (Bioorg Med Chem, 2015).

Tests used:
[1] = tested on: Mycobacterium tuberculosis; assay: Antimycobacterial activity against Mycobacterium tuberculosis H37Rv 331/88 after 14 days; assay type: functional; conditions: H37Rv 331/88, 336 h
[2] = tested on: Mycobacterium tuberculosis; assay: Antimycobacterial activity against Mycobacterium tuberculosis H37Rv 331/88 after 21 days; assay type: functional; conditions: H37Rv 331/88, 504 h
Mycobacterium avium [3] = assay: Antimycobacterial activity against Mycobacterium avium 330/80 after 14 days; assay type: functional; conditions: 330/80, 336 h
Mycobacterium avium [4] = assay: Antimycobacterial activity against Mycobacterium avium 330/80 after 21 days; assay type: functional; conditions: 330/80, 504 h
Mycobacterium kansasii [5] = assay: Antimycobacterial activity against Mycobacterium kansasii 235/80 after 7 days; assay type: functional; conditions: 235/80, 168 h
Outline: (§1)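 Šula's semisynthetic medium micromethod at 37 °C, read after 7, 14 and 21 days. The 1.0 McFarland suspension was diluted 10^-4. MIC determined. 6509/96 is a clinical isolate.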

Mycobacterium kansasii [6] = assay: Antimycobacterial activity against Mycobacterium kansasii 235/80 after 14 days; assay type: functional; conditions: 235/80, 336 h; outline: as §1
Mycobacterium kansasii [7] = assay: Antimycobacterial activity against Mycobacterium kansasii 235/80 after 21 days; assay type: functional; conditions: 235/80, 504 h; outline: as §1
Mycobacterium kansasii [8] = assay: Antimycobacterial activity against Mycobacterium kansasii 6509/96 after 7 days; assay type: functional; conditions: 6509/96, 168 h; outline: as §1
Mycobacterium kansasii [9] = assay: Antimycobacterial activity against Mycobacterium kansasii 6509/96 after 14 days; assay type: functional; conditions: 6509/96, 336 h; outline: as §1
Mycobacterium kansasii [10] = assay: Antimycobacterial activity against Mycobacterium kansasii 6509/96 after 21 days; assay type: functional; conditions: 6509/96, 504 h; outline: as §1
Staphylococcus aureus [11] = assay: Antibacterial activity against Staphylococcus aureus CCM 4516/08 after 24 hrs by microdilution broth method; assay type: functional; conditions: CCM 4516/08, 24 h
Staphylococcus aureus [12] = assay: Antibacterial activity against Staphylococcus aureus CCM 4516/08 after 48 hrs by microdilution broth method; assay type: functional; conditions: CCM 4516/08, 48 h
Staphylococcus aureus [13] = assay: Antibacterial activity against methicillin-resistant Staphylococcus aureus H 5996/08 after 24 hrs by microdilution broth method; assay type: functional; conditions: H 5996/08, 24 h
Staphylococcus aureus [14] = assay: Antibacterial activity against methicillin-resistant Staphylococcus aureus H 5996/08 after 48 hrs by microdilution broth method; assay type: functional; conditions: H 5996/08, 48 h
[15] = tested on: Staphylococcus epidermidis; assay: Antibacterial activity against Staphylococcus epidermidis H 6966/08 after 24 hrs by microdilution broth method; assay type: functional; conditions: H 6966/08, 24 h
Outline: (§2)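 Mueller-Hinton broth microdilution (modified M07-A07), pH 7.4 (±0.2). Compounds dissolved in DMSO, tested at final 500 to 0.49 µmol/L. Inoculum in sterile water matched to 0.5 McFarland. Incubated in the dark, humid atmosphere, 35 °C, read at 24 and 48 h visually and at 540 nm. MIC taken as ≥95% growth reduction (IC95) versus control.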

[16] = tested on: Staphylococcus epidermidis; assay: Antibacterial activity against Staphylococcus epidermidis H 6966/08 after 48 hrs by microdilution broth method; assay type: functional; conditions: H 6966/08, 48 h; outline: as §2
Enterococcus sp. [17] = assay: Antibacterial activity against Enterococcus sp. J 14365/08 after 24 hrs by microdilution broth method; assay type: functional; conditions: J 14365/08, 24 h; outline: as §2
Enterococcus sp. [18] = assay: Antibacterial activity against Enterococcus sp. J 14365/08 after 48 hrs by microdilution broth method; assay type: functional; conditions: J 14365/08, 48 h; outline: as §2
Escherichia coli [19] = assay: Antibacterial activity against Escherichia coli CCM4517 after 24 hrs by microdilution broth method; assay type: functional; conditions: CCM4517, 24 h; outline: as §2
Escherichia coli [20] = assay: Antibacterial activity against Escherichia coli CCM4517 after 48 hrs by microdilution broth method; assay type: functional; conditions: CCM4517, 48 h; outline: as §2
Klebsiella pneumoniae [21] = assay: Antibacterial activity against Klebsiella pneumoniae D 11750/08 after 24 hrs by microdilution broth method; assay type: functional; conditions: D 11750/08, 24 h; outline: as §2
Klebsiella pneumoniae [22] = assay: Antibacterial activity against Klebsiella pneumoniae D 11750/08 after 48 hrs by microdilution broth method; assay type: functional; conditions: D 11750/08, 48 h; outline: as §2
Klebsiella pneumoniae [23] = assay: Antibacterial activity against ESBL-positive Klebsiella pneumoniae J 14368/08 after 24 hrs by microdilution broth method; assay type: functional; conditions: J 14368/08, 24 h; outline: as §2
Klebsiella pneumoniae [24] = assay: Antibacterial activity against ESBL-positive Klebsiella pneumoniae J 14368/08 after 48 hrs by microdilution broth method; assay type: functional; conditions: J 14368/08, 48 h; outline: as §2
Pseudomonas aeruginosa [25] = assay: Antibacterial activity against Pseudomonas aeruginosa CCM 1961 after 24 hrs by microdilution broth method; assay type: functional; conditions: CCM 1961, 24 h; outline: as §2
Pseudomonas aeruginosa [26] = assay: Antibacterial activity against Pseudomonas aeruginosa CCM 1961 after 48 hrs by microdilution broth method; assay type: functional; conditions: CCM 1961, 48 h; outline: as §2
Candida albicans [27] = assay: Antifungal activity against Candida albicans ATCC 44859 after 24 hrs by microdilution broth method; assay type: functional; conditions: ATCC 44859, 24 h
Outline: (§3)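 CLSI M27-A3 broth microdilution in RPMI 1640 with glutamine, buffered to pH 7.0 with MOPS; DMSO diluent. Yeast inoculum 5 × 10^3 ± 0.2 CFU/mL. Moulds grown on Sabouraud agar 3–10 days before spore harvest, final inoculum 0.5-5 × 10^4 CFU/mL, checked in a Bürker chamber. Incubated dark, humid, 35 °C, read at 24 and 48 h visually and at 540 nm. MIC taken as ≥80% (yeasts) or ≥50% (filamentous) growth reduction versus control.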

Candida albicans [28] = assay: Antifungal activity against Candida albicans ATCC 44859 after 48 hrs by microdilution broth method; assay type: functional; conditions: ATCC 44859, 48 h; outline: as §3
Candida tropicalis [29] = assay: Antifungal activity against Candida tropicalis 156 after 24 hrs by microdilution broth method; assay type: functional; conditions: Candida tropicalis, 156, 24 h; outline: as §3
Candida tropicalis [30] = assay: Antifungal activity against Candida tropicalis 156 after 48 hrs by microdilution broth method; assay type: functional; conditions: Candida tropicalis, 156, 48 h; outline: as §3
Pichia kudriavzevii [31] = assay: Antifungal activity against Candida krusei E28 after 24 hrs by microdilution broth method; assay type: functional; conditions: E28, 24 h; outline: as §3
Pichia kudriavzevii [32] = assay: Antifungal activity against Candida krusei E28 after 48 hrs by microdilution broth method; assay type: functional; conditions: E28, 48 h; outline: as §3
Nakaseomyces glabratus [33] = assay: Antifungal activity against Candida glabrata 20/I after 24 hrs by microdilution broth method; assay type: functional; outline: as §3
Nakaseomyces glabratus [34] = assay: Antifungal activity against Candida glabrata 20/I after 48 hrs by microdilution broth method; assay type: functional; outline: as §3
Trichosporon asahii [35] = assay: Antifungal activity against Trichosporon asahii 1188 after 24 hrs by microdilution broth method; assay type: functional; conditions: Trichosporon asahii, 1188, 24 h; outline: as §3
Trichosporon asahii [36] = assay: Antifungal activity against Trichosporon asahii 1188 after 48 hrs by microdilution broth method; assay type: functional; conditions: Trichosporon asahii, 1188, 48 h; outline: as §3
Aspergillus fumigatus [37] = assay: Antifungal activity against Aspergillus fumigatus 231 after 24 hrs by microdilution broth method; assay type: functional; conditions: Aspergillus fumigatus, 231, 24 h; outline: as §3
Aspergillus fumigatus [38] = assay: Antifungal activity against Aspergillus fumigatus 231 after 48 hrs by microdilution broth method; assay type: functional; conditions: Aspergillus fumigatus, 231, 48 h; outline: as §3
Lichtheimia corymbifera [39] = assay: Antifungal activity against Absidia corymbifera 272 after 24 hrs by microdilution broth method; assay type: functional; conditions: Lichtheimia corymbifera, 272, 24 h; outline: as §3
Lichtheimia corymbifera [40] = assay: Antifungal activity against Absidia corymbifera 272 after 48 hrs by microdilution broth method; assay type: functional; conditions: Lichtheimia corymbifera, 272, 48 h; outline: as §3
[41] = tested on: Trichophyton mentagrophytes; assay: Antifungal activity against Trichophyton mentagrophytes 445 after 24 hrs by microdilution broth method; assay type: functional; conditions: Trichophyton mentagrophytes, 445, 24 h
[42] = tested on: Trichophyton mentagrophytes; assay: Antifungal activity against Trichophyton mentagrophytes 445 after 48 hrs by microdilution broth method; assay type: functional; conditions: Trichophyton mentagrophytes, 445, 48 h
HepG2 = assay: Cytotoxicity against human HepG2 cells after 24 hrs […]; assay type: cell-based; conditions: HepG2, 24 h
[43] = Selectivity index, ratio of CI50 for human HepG2 cells to MIC100 for Mycobacterium tuberculosis H37Rv 331/88

O=C(Nc1cccc(C(F)(F)F)c1)c1ccc([N+](=O)[O-])cc1O
> 500 µM: MIC (Klebsiella pneumoniae [23]) | MIC (Klebsiella pneumoniae [24]) | MIC (Pseudomonas aeruginosa [25]) | MIC (Pseudomonas aeruginosa [26]) | MIC (Candida albicans [27]) | MIC (Candida albicans [28]) | MIC (Candida tropicalis [29]) | MIC (Candida tropicalis [30]) | MIC (Pichia kudriavzevii [32]) | MIC (Nakaseomyces glabratus [33]) | MIC (Nakaseomyces glabratus [34]) | MIC (Aspergillus fumigatus [38]) | MIC (Lichtheimia corymbifera [40]) | MIC [41] | MIC [42]
500 µM: MIC (Enterococcus sp. [18]) | MIC (Escherichia coli [19]) | MIC (Escherichia coli [20]) | MIC (Klebsiella pneumoniae [21]) | MIC (Klebsiella pneumoniae [22]) | MIC (Aspergillus fumigatus [37]) | MIC (Lichtheimia corymbifera [39])
0.35: Selectivity Index [43]
1.95 µM: MIC (Staphylococcus aureus [13]) | MIC (Staphylococcus aureus [14]) | MIC [15]
250 µM: MIC (Enterococcus sp. [17]) | MIC (Pichia kudriavzevii [31]) | MIC (Trichosporon asahii [36])
7.81 µM: MIC [16]
3.9 µM: MIC (Staphylococcus aureus [11]) | MIC (Staphylococcus aureus [12])
2.8 µM: IC50 (HepG2)
8 µM: MIC [1] | MIC [2] | MIC (Mycobacterium kansasii [5]) | MIC (Mycobacterium kansasii [8])
62.5 µM: MIC (Mycobacterium avium [3]) | MIC (Mycobacterium avium [4]) | MIC (Trichosporon asahii [35])
16 µM: MIC (Mycobacterium kansasii [6]) | MIC (Mycobacterium kansasii [7]) | MIC (Mycobacterium kansasii [9]) | MIC (Mycobacterium kansasii [10])

O=C(Nc1ccc(C(F)(F)F)cc1)c1cc([N+](=O)[O-])ccc1O
0.438: Selectivity Index [43]
16 µM: MIC (Mycobacterium kansasii [6]) | MIC (Mycobacterium kansasii [8])
500 µM: MIC (Trichosporon asahii [35]) | MIC (Trichosporon asahii [36]) | MIC (Aspergillus fumigatus [37]) | MIC (Aspergillus fumigatus [38]) | MIC (Lichtheimia corymbifera [39]) | MIC (Lichtheimia corymbifera [40]) | MIC [41] | MIC [42]
8 µM: MIC [1] | MIC [2] | MIC (Mycobacterium kansasii [5])
15.6 µM: MIC [15] | MIC [16]
> 500 µM: MIC (Enterococcus sp. [17]) | MIC (Enterococcus sp. [18]) | MIC (Escherichia coli [19]) | MIC (Escherichia coli [20]) | MIC (Klebsiella pneumoniae [21]) | MIC (Klebsiella pneumoniae [22]) | MIC (Klebsiella pneumoniae [23]) | MIC (Klebsiella pneumoniae [24]) | MIC (Pseudomonas aeruginosa [25]) | MIC (Pseudomonas aeruginosa [26]) | MIC (Candida albicans [27]) | MIC (Candida albicans [28]) | MIC (Candida tropicalis [29]) | MIC (Candida tropicalis [30]) | MIC (Pichia kudriavzevii [31]) | MIC (Pichia kudriavzevii [32]) | MIC (Nakaseomyces glabratus [33]) | MIC (Nakaseomyces glabratus [34])
32 µM: MIC (Mycobacterium kansasii [7]) | MIC (Mycobacterium kansasii [9]) | MIC (Mycobacterium kansasii [10])
3.5 µM: IC50 (HepG2)
31.2 µM: MIC (Staphylococcus aureus [11]) | MIC (Staphylococcus aureus [12]) | MIC (Staphylococcus aureus [13]) | MIC (Staphylococcus aureus [14])
62.5 µM: MIC (Mycobacterium avium [3]) | MIC (Mycobacterium avium [4])
